# Shown are actives, neighbours in structure and some others; about 3% of the full set was active somewhere.
# GASC-1 inh: inhibitors of human GASC-1 (JMJD2C) demethylase; Q9H3R0; GST-JMJD2C(1-420) H3K9me3 demethylation, DELFIA europium; inhibition, % at 2.35 µM; 330,000 compounds, 0.069% hits;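 active = more than half of a compound's replicate wells show inhibition beyond 50%, single wells judged on their own value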;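 note: signal counts dimethyl H3K9 product captured on neutravidin plate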
# aDG glyco act: alpha-DG glycosylation activation; Pro5-aDG cells, alpha-DG glycosylation AlphaScreen (IIH6); 0% Pro5, 100% B10-LARGE cell signal; activation, % at 10 µM; 360,000 compounds, 0.22% hits;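 active = activation of at least 8% versus controls, or a plate z-score of at least 8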;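 note: Pro5 are CHO cells carrying HIG-tagged alpha-DG that lacks glycosylation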
# NPR1 activator: GC-A (human) enzyme activation. AID 1671463. 370,000 compounds, 0.14% hits. P16066. HEK293 GC-A cells, cGMP TR-FRET, EC30 ANP; 0% at EC30 ANP, 100% saturating ANP. activation, % at 10 µM; in the data active = activation above about 40%
# GRIN3A LBD mod: modulates the human NR3A ligand-binding domain; NR3A LBD differential scanning fluorimetry, Tm shift; 0% = protein alone, 100% = glycine-bound protein; Tm shift relative to glycine control, % at 25 µM; 340,000 compounds, 2.5% hits;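 active = melting temperature shift of at least 10% of the positive control shift, at one fixed dose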
# Hep lipid drop: modulators of hepatic lipid droplet formation; AML12 mouse hepatocytes, oleate lipid droplets, BODIPY imaging; inhibition, % at 6.5 µM; 240,000 compounds, 0.4% hits;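 active = lipid droplet intensity inhibited by at least 50%, with more than 500 cells counted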
#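 System: AML12 hepatocytes (mouse). Probe or stimulus: oleic acid at 100 µM to induce lipid droplet formation. Times: overnight treatment with compound plus oleate. Detection: Image-based BODIPY and DAPI two-channel analysis. Evaluation: percent inhibition of filter-corrected integrated lipid droplet intensity per well.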
# NPR2 activator: GC-B (human) receptor activation; HEK293-GC-B cells, CNP EC30, cGMP TR-FRET; 0% at EC30 CNP, 100% saturating CNP; 370,000 compounds, 0.11% hits; AID 1920062; activation, % at 10 µM;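 active = activation at 10 µM reaching about 35% in either raw or pattern-adjusted values, limit read from the data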
# Target sequence (P20594 whole entry, looked up): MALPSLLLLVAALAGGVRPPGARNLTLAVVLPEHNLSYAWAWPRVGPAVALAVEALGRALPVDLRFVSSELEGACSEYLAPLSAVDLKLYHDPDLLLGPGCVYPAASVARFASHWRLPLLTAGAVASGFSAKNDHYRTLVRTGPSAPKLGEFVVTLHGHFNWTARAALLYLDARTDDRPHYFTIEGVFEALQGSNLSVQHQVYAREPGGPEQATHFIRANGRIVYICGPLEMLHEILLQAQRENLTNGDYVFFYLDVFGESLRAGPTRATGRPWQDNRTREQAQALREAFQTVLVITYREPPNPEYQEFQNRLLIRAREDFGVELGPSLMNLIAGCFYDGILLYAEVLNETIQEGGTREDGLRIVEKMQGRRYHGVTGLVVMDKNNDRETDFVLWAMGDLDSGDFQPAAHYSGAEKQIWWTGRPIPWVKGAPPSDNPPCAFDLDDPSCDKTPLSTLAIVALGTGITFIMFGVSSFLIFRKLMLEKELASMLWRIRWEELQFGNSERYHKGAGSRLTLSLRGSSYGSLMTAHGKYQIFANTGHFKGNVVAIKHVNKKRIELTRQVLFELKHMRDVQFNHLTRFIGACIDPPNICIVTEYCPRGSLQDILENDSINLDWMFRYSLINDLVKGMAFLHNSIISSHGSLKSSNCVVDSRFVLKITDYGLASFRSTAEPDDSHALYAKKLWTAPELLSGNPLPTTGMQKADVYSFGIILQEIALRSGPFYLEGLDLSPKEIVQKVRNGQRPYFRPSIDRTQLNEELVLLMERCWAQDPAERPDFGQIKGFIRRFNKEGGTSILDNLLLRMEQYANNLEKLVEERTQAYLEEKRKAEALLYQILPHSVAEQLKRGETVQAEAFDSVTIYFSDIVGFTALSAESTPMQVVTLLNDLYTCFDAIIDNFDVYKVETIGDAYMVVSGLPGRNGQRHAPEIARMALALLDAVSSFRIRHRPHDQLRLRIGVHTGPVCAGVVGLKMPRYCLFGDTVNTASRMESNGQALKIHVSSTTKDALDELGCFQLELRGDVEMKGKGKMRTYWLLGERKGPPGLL
# A number is an active result; . = inactive; / = no result shown.
SMILES,GASC-1 inh,aDG glyco act,NPR1 activator,GRIN3A LBD mod,Hep lipid drop,NPR2 activator
COc1ccc(Br)cc1C(=O)Nc1cccc(NC(=O)c2ccco2)c1,.,.,.,.,/,.
C[C@]12CCC(O)CC1CCC1C2CC[C@]2(C)C(c3cc(C(F)(F)F)n[nH]3)CCC12 (stereo partly drawn),.,.,.,23.6,.,.
CCn1c2ccccc2c2cc(NC(=O)c3cccc([N+](=O)[O-])c3)ccc21,.,.,.,17,/,.
Fc1ccc(CNC(=S)NCc2cccc(Cl)c2)cc1,.,.,.,.,.,.
CCCc1nn(C)c(C(=O)Nc2cccc(CC)c2)c1Cl,.,.,.,12,.,.
COC(=O)[C@]12C[C@H](CC(=O)NCCc3ccccc3OC)C(=O)N(Cc3ccco3)C1=C[C@H](C(C)(C)C)O[C@@H]2C,/,/,.,/,/,.
O=C(NCCc1ccc(C(F)(F)F)cc1)C1CCC(=O)N(CCc2cccc(F)c2)C1 (stereo not drawn),.,.,.,14,.,.
C=CCn1c(O)c(N=NC(=O)CNC(=O)Cc2ccccc2)c2ccccc21,.,.,.,.,.,.
COc1ccc(C2C(C(=O)N3CCN(C=O)CC3)CC(=O)N2c2ccc(OC)cc2)cc1 (stereo not drawn),/,/,.,/,/,.
CCOC(=O)[C@]12CCCCC/C=C\1N(CCc1ccc(Cl)cc1)C(=O)[C@H]2CC(=O)N1CCOCC1,/,/,.,/,/,.
CC(=O)c1ccc(NC(=O)CSc2nnc(NC(=O)c3ccco3)s2)cc1,.,.,/,18.9,.,/
CCC1CCc2c(sc(NC(=O)c3ccco3)c2C(N)=O)C1 (stereo not drawn),.,.,.,715.0,.,.
Cc1cc(Cl)ccc1OCC(=O)Nc1ccncc1,.,.,.,.,.,.
COC(=O)[C@H](C(C)C)N(CCc1cn(CC2CCCCC2)nn1)S(=O)(=O)c1ccc(F)cc1Br,/,/,.,/,/,.
CCOc1ccc(-n2c(SCC(=O)Nc3cccc4ccccc34)nnc2-c2cccs2)cc1,/,/,.,/,/,.
Nn1c(SCC(=O)NC2CCCCC2)nnc1-c1cc(-c2ccc(Cl)cc2)n[nH]1,/,/,.,/,/,.
O=C(N[C@H](Cc1ccccc1)C(=O)NCC1CCCCC1)[C@H]1O[C@@H](n2ccc(=O)[nH]c2=O)[C@H](O)[C@@H]1O,/,/,.,/,/,.
COCCn1c(=NC(=O)c2ccc(S(=O)(=O)N3CCc4ccccc4C3)cc2)sc2cc(S(N)(=O)=O)ccc21,.,.,.,25,.,.
COc1cc(C2NC(=O)CCC2[N+](=O)[O-])cc(OC)c1OC (stereo not drawn),.,.,.,.,.,.
COc1cc(/C=C2\SC(=S)N(CCCCC(=O)O)C2=O)ccc1OS(=O)(=O)c1ccc(C)cc1,.,6.9,.,31.4,/,.
CN=C1S/C(=C\c2cn(CC(=O)OC)c3ccccc23)C(=O)N1C,.,.,.,.,.,.
CCC(=O)Nc1ccc(C(=O)N/N=C/c2ccc([N+](=O)[O-])cc2)cc1,.,.,.,16,.,.
COC(=O)Cc1nnn2c1[C@H](C)[C@@H](OC)c1ccccc1-2,/,/,.,/,/,.
CC1CCc2cc(F)ccc2N1C(=O)CSc1nnc2c(n1)[nH]c1ccc(F)cc12 (stereo not drawn),.,.,.,24,/,.
Cc1ccc(NC(=O)c2ccc(NCCCN3CCOCC3)c([N+](=O)[O-])c2)cc1Cl,.,.,.,.,.,.
SMILES,GASC-1 inh,aDG glyco act,NPR1 activator,GRIN3A LBD mod,Hep lipid drop,NPR2 activator
Cc1ccc(C(=O)c2c3ccccc3[n+]([O-])n2CCC(N)=O)cc1,.,.,.,.,.,.
CC1Cc2ccccc2N1C(=O)CSc1nnc2c(n1)[nH]c1ccccc12 (stereo not drawn),.,.,.,22,/,.
Cc1ccc(C)c(NC(=O)CN2C(=O)COc3ccc(S(=O)(=O)N4CCCC4)cc32)c1,.,.,.,10.5,.,.
N#C/C(=N\Nc1cccc(C(F)(F)F)c1)C(=O)c1ccsc1,.,.,.,16,.,.
Cc1ccccc1Nc1nc(-c2ccccc2)c(C(=O)Nc2cccnc2)s1,.,.,.,.,.,.
CC(C)(C)NS(=O)(=O)c1ccc(NC(=O)C(Sc2ccccc2)c2ccccc2)cc1 (stereo not drawn),.,.,.,22.7,/,.
O=C(NC1CCCC1)C(c1ccccn1)N(C(=O)c1csnn1)c1ccccc1Br (stereo not drawn),.,.,.,.,/,.
COc1ccc(NC(=O)COc2cccc(-n3cnnn3)c2)cc1,.,.,.,15.1,.,.

# Screens as filed in PubChem BioAssay.
